# Measured values from different studies.
# Protocols differ between the studies behind these lines.
# Target: Serine/threonine-protein kinase pim-3 (PIM3, Homo sapiens, UniProt Q86V86)
SMILES,observed,technique,concentration,remaining binding
C[C@H]1CCN(c2nccc(-c3cnn4ncccc34)n2)C1,binding,,1 µM,81%
O=C(NCCCN1CCOCC1)c1ccc(Nc2nccc(-c3cc4ccccc4s3)n2)cc1,binding,competition with immobilised ligand,1 µM,91%
COc1cnc(Nc2cccc(S(N)(=O)=O)c2)nc1N1CCN(c2ccccc2)CC1,binding,competition with immobilised ligand,1 µM,94%
O=C(c1ccc(Nc2ncc(Cl)c(-c3ccc(Cl)s3)n2)cc1)N1CCC(N2CCCC2)CC1,binding,competition with immobilised ligand,1 µM,73%
N#CC1(c2ccccn2)CCN(Cc2cc(C(=O)N3CCCC3)c(=O)n3ccccc23)CC1,cell-free assay,competition with immobilised ligand,1 µM,99%
c1cnn2ncc(-c3ccnc(N4CCC45COC5)n3)c2c1,binding,,1 µM,84%
C[C@@H]1CN(c2cc(-c3nn(C)c4ccc(OC5(C)CC5)cc34)ncn2)C[C@H](C)O1,cell-free assay,competition with immobilised ligand,1 µM,92%
Cc1cnn2ncc(-c3ccnc(N(C)C)n3)c2c1,binding,,1 µM,85%
CO[C@@H](C)c1c(Nc2ccc([C@@H](N(C)C(=O)C3CCS(=O)(=O)CC3)C(F)(F)F)cc2)cnc2cc(Cl)nn12,cell-free assay,competition with immobilised ligand,1 µM,97%
COc1ccnn2ncc(-c3ccnc(N(C)C)n3)c12,binding,,1 µM,81%
O=C(Nc1c[nH]nc1C(=O)NC1CCNCC1)c1cc(F)cc(F)c1,binding,competition with immobilised ligand,1 µM,88%
COc1ccc2c(O[C@@H]3C[C@H]4C(=O)N[C@]5(C(=O)O)CC5/C=C\CCCCC[C@H](NC(=O)OC5CCCC5)C(=O)N4C3)cc(-c3csc(NC(=O)C(C)C)n3)nc2c1C (stereo partly shown),cell-free assay,competition with immobilised ligand,1 µM,94%
CC(C)(C)c1ccc(-c2nc(CBr)nn2-c2cccc(O)c2)cc1,cell-free assay,competition with immobilised ligand,10 µM,100%
F[C@@H]1CCN(c2nccc(-c3cnn4ncccc34)n2)C1,binding,,1 µM,100%
C=CC(=O)N1CCC(C(=O)NCC(=O)N2CCN(c3nc(-c4cnc(N)nc4C(F)F)nc(N4CCOCC4)n3)CC2)CC1,binding,competition with immobilised ligand,1 µM,97%
C[C@H](c1cccc(C#N)c1)n1cc(Cl)cc(C(N)=O)c1=N,cell-free assay,competition with immobilised ligand,1 µM,100%
